Results as given in ChEMBL document CHEMBL1125420, “Synthesis and biological activity of novel folic acid analogues: pteroyl-S-alkylhomocysteine sulfoximines” (J Med Chem, 1992).

Columns and labels:
[1] = test system: L1210; assay: Compound was tested for release of tritium from 1 uM [5-3H]-dUMP into water at a conc of 0.4 mM enzyme(bovine thymidylate synthase) was added to cell suspension in presence of CH2O; assay type: functional, Mus musculus
In short: (§1)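 L1210 cells (transplanted, harvested), partially permeabilized with dextran sulfate, at (2–5) × 10^7 cells/mL. Preincubated with cofactor 15 min at 37 °C with 0.2 mM NADPH, 1 mM serine or 7.5 mM CH2O, 2-mercaptoethanol, MgCl2, EDTA, NaF, 80 mM Tris-acetate pH 7.4. Then 1 μM [5-3H]dUMP added for 30 min. Where enzyme added, 0.016 unit per 0.15 mL suspension. Tritium in water given as % of total, background-corrected; two experiments in duplicate.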

[2] = test system: L1210; assay: (§2) Inhibitory activity against growth of L1210 leukemia cells in culture; assay type: functional, cell-based; settings: Mus musculus
In short: (§3)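 Murine L1210 leukemia cells, duplicate cultures, exposed to increasing concentrations alongside folic acid for 48 h at 37 °C in RPMI 1640 with 10% fetal calf serum. Cells counted; IC50 (50% inhibition of control growth) read graphically; percent inhibition also taken at 0.5 mM. Averages of two experiments run in duplicate.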

[3] = test system: L1210; assay: Compound was tested for release of tritium from 1 uM [5-3H]-dUMP into water at a conc of 0.4 mM enzyme(bovine thymidylate synthase) was added to cell suspension in presence of serine; assay type: functional, Mus musculus; in short: as §1
[4] = test system: L1210; assay: Compound was tested for release of tritium from 1 uM [5-3H]-dUMP into water at a con of 0.4 mM and without addition of bovine thymidylate synthase to cell suspension in absence of CH2O; assay type: functional, Mus musculus; in short: as §1
[5] = test system: L1210; assay: Inhibitory activity against growth of L1210 leukemia cells in culture at 0.5 mM; assay type: functional; settings: Mus musculus; in short: as §3
[6] = test system: L1210; assay: Compound was tested for release of tritium from 1 uM [5-3H]-dUMP into water at a con of 0.4 mM and without addition of bovine thymidylate synthase to cell suspension in absence of serine; assay type: functional, Mus musculus; in short: as §1
[7] = test system: L1210; assay: as §2; assay type: functional, Mus musculus; in short: as §3
[8] = test system: L1210; assay: Compound was tested for release of tritium from 1 uM [5-3H]-dUMP into water at a conc of 0.4 mM, enzyme(bovine thymidylate synthase) was added to cell suspension in presence of serine; assay type: functional, Mus musculus; in short: as §1

Compound | Tritium release [1] | IC50 [2] | Tritium release [3] | Tritium release [4] | inhibition at 500 µM [5] | Tritium release [6] | Inhibition [7] | Tritium release [8]
CCC[S+](=N)([O-])CCC(NC(=O)c1ccc(NCc2cnc3nc(N)nc(O)c3n2)cc1)C(=O)O (racemic) | 7.3% | 300 µM | 9.2% | 4.3% | 75.2% | 4.2% |  | 
CCCC[S+](=N)([O-])CCC(NC(=O)c1ccc(NCc2cnc3nc(N)nc(O)c3n2)cc1)C(=O)O (racemic) | 5.8% | 270 µM | 7% | 4.4% | 75.2% | 4% |  | 
Nc1nc(=O)c2nc(CNc3ccc(C(=O)N[C@@H](CCC(=O)O)C(=O)O)cc3)cnc2[nH]1 [FOLIC ACID] | 21.8% | > 10000 µM | 24.1% | 20.6% |  | 19.1% | 33.6% | 
C[S+](=N)([O-])CCC(NC(=O)c1ccc(NCc2cnc3nc(N)nc(O)c3n2)cc1)C(=O)O (mixture of isomers) | 8.3% | 190 µM |  | 5% | 76.4% | 3.9% |  | 9.5%
CC[S+](=N)([O-])CCC(NC(=O)c1ccc(NCc2cnc3nc(N)nc(O)c3n2)cc1)C(=O)O (racemic) | 6.8% | 220 µM | 8.3% | 4.9% | 80.2% | 4.2% |  | 
CS(=O)(=O)CCC(NC(=O)c1ccc(NCc2cnc3nc(N)nc(O)c3n2)cc1)C(=O)O (stereo unspecified) | 6.7% | 390 µM | 7.8% | 4.6% | 78.6% | 3.6% |  | 
